These results are taken from ChEMBL document CHEMBL1147446, “Antagonists of human CCR5 receptor containing 4-(pyrazolyl)piperidine side chains. Part 3: SAR studies on the benzylpyrazole segment” (Bioorg Med Chem Lett, 2004).

Test [1] concerns the target C-C chemokine receptor type 5 (Homo sapiens, UniProt P51681). The test is described as follows: Inhibitory concentration for displacement of [125I]-MIP-1 alpha from recombinant human CC chemokine receptor 5 (CCR5) expressed in CHO cell. The test is classed as cell-based. A digest of the protocol:
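Competitive binding to CCR5 on CHO cell membranes, read as displacement of [125I]-labeled MIP-1α. IC50 values are means of triplicate determinations. Standard errors were normally <15% within an assay. Assay-to-assay variation was within ±2-fold, judged from a standard compound.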
On the technique in general: Loss of bound radioactivity is the signal in a displacement assay; it reports binding, not function.

Test [2] deals with HeLa. The test is described as follows: Antiviral activities in a cell culture HIV-1 infectivity inhibition assay using HeLa cells. The test is classed as functional. As to conditions: Homo sapiens.
Test [3] deals with HeLa. The test is described as follows: Antiviral activities in a cell culture HIV-1 infectivity inhibition assay using HeLa cells plus 50% normal human serum. The test is classed as functional.

Chain of C-C chemokine receptor type 5 (P51681 whole entry): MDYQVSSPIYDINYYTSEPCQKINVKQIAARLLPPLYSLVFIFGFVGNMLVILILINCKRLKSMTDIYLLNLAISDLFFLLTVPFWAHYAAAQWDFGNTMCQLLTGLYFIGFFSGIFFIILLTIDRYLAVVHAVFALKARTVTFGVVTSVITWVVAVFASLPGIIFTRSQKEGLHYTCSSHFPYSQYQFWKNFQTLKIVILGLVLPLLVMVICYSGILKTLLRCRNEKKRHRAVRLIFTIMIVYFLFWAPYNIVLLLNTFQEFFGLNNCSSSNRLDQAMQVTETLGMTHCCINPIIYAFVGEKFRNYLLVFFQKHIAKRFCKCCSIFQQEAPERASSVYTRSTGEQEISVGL

The IC50 is the concentration at which inhibition is half-maximal. The IC90 is the point of the concentration-response curve where the effect stands at 90%. In the case of `CCn1nc(Cc2ccc(C(C)C)cc2)cc1C1CCN(C[C@H]2CN([C@@H](C(=O)O)C(C)(C)C)C[C@@H]2c2cccc(F)c2)CC1`, in test [1], the IC50 is 0.6 nM. Besides, the values for the IC90 with HeLa [2] and in the test with HeLa [3] were 0.4 nM and 33 nM, respectively.
The corresponding values for `CCOc1ccc(Cc2cc(C3CCN(C[C@H]4CN([C@@H](C(=O)O)C(C)C)C[C@@H]4c4cccc(F)c4)CC3)n(CC)n2)cc1F` are 0.4 nM, less than 0.14 nM and 100 nM.
As for `CCCCOc1ccc(Cc2cc(C3CCN(C[C@H]4CN([C@@H](C(=O)O)C5CCCCC5)C[C@@H]4c4cccc(F)c4)CC3)n(CC)n2)cc1`, the IC50 in test [1] is 0.8 nM. The IC90 with HeLa [2] worked out at 0.4 nM; in the test with HeLa [3], 33 nM.
Consider `CC[C@H](C)[C@H](C(=O)O)N1C[C@H](CN2CCC(c3cc(Cc4cccc5ccccc45)nn3CC)CC2)[C@@H](c2cccc(F)c2)C1`, for which the IC50 in test [1] came out at 0.4 nM. For the same compound, the figures for the IC90 with HeLa [2] and with HeLa [3] were less than 0.14 nM and 11 nM, respectively.
`CCn1nc(Cc2ccc(OC)c(C#N)c2)cc1C1CCN(C[C@H]2CN([C@@H](C(=O)O)C(C)C)C[C@@H]2c2cccc(F)c2)CC1`: the IC50 in test [1] stood at 0.8 nM. The figures for the IC90 in the test with HeLa [2] and in the test on HeLa [3] were 1.2 nM and 300 nM, respectively.
`CCCCOc1ccc(Cc2cc(C3CCN(C[C@H]4CN([C@@H](C(=O)O)C(C)C)C[C@@H]4c4cccc(F)c4)CC3)n(CC)n2)cc1`: the half-inhibitory concentration (IC50) in test [1] was found to be 0.5 nM. In addition, the IC90 amounted to 11 nM in the test on HeLa [2] and 300 nM with HeLa [3].
For the compound `CCn1nc(Cc2ccc(Cl)cc2)cc1C1CCN(C[C@H]2CN([C@@H](C(=O)O)C3CCCCC3)C[C@@H]2c2cccc(F)c2)CC1`, in test [1], the IC50 is 0.9 nM. Also, the IC90 in the test on HeLa [2] worked out at 0.4 nM; in the test with HeLa [3], 100 nM.
As to `CC[C@H](C)[C@H](C(=O)O)N1C[C@H](CN2CCC(c3cc(Cc4ccc(OCC(F)(F)F)cc4)nn3CC)CC2)[C@@H](c2cccc(F)c2)C1`, in test [1], the IC50 turned out to be 0.6 nM. Also, the IC90 was determined as 0.4 nM with HeLa [2] and 33 nM in the test on HeLa [3].
Take `CCn1nc(Cc2cc(F)cc(F)c2)cc1C1CCN(C[C@H]2CN([C@@H](C(=O)O)C(C)C)C[C@@H]2c2cccc(F)c2)CC1`: the IC50 in test [1] is 2.6 nM. In addition, the IC90 in the test on HeLa [2] stood at 11 nM; in the test on HeLa [3], 300 nM.
For `CC[C@H](C)[C@H](C(=O)O)N1C[C@H](CN2CCC(c3cc(Cc4ccc(O)cc4)nn3CC)CC2)[C@@H](c2cccc(F)c2)C1`, the IC50 in test [1] came to 1.4 nM. Also, the IC90 with HeLa [2] turned out to be 0.4 nM; with HeLa [3], 11 nM.
In the case of `CCn1nc(Cc2ccc(OC)cc2)cc1C1CCN(C[C@H]2CN([C@@H](C(=O)O)C3CCCCC3)C[C@@H]2c2cccc(F)c2)CC1`, the half-inhibitory concentration (IC50) in test [1] was found to be 1.1 nM. In addition, the figures for the IC90 in the test on HeLa [2] and in the test on HeLa [3] were less than 0.14 nM and 33 nM, respectively.
For `CC[C@H](C)[C@H](C(=O)O)N1C[C@H](CN2CCC(c3cc(CC4CCCCC4)nn3CC)CC2)[C@@H](c2cccc(F)c2)C1`, in test [1], the IC50 was 1.2 nM. For the same compound, the results for the IC90 with HeLa [2] and in the test with HeLa [3] were 1.2 nM and 300 nM, respectively.
`CC[C@@H](C)[C@H](C(=O)O)N1C[C@H](CN2CCC(c3cc(Cc4ccc(OC(F)F)cc4)nn3CC)CC2)[C@@H](c2cccc(F)c2)C1`: the IC50 in test [1] was 0.6 nM. Further, the IC90 is less than 0.14 nM with HeLa [2] and 11 nM in the test on HeLa [3].
With `CC[C@H](C)[C@H](C(=O)O)N1C[C@H](CN2CCC(c3cc(Cc4cccc(C#N)c4)nn3CC)CC2)[C@@H](c2cccc(F)c2)C1`, the IC50 in test [1] turned out to be 0.9 nM. Moreover, the IC90 in the test with HeLa [2] was less than 0.14 nM; in the test on HeLa [3], 11 nM.
Take `CCn1nc(Cc2ccc(OC3CCC3)cc2)cc1C1CCN(C[C@H]2CN([C@@H](C(=O)O)C(C)C)C[C@@H]2c2cccc(F)c2)CC1`: the IC50 in test [1] came out at 0.6 nM. The IC90 with HeLa [2] worked out at 1.2 nM; with HeLa [3], 100 nM.
On to `CCn1nc(Cc2ccccc2)cc1C1CCN(C[C@H]2CN([C@@H](C(=O)O)C3CCCCC3)C[C@@H]2c2cccc(F)c2)CC1`, for which, in the test with HeLa [3], the IC90 is 100 nM.
For the compound `CCn1nc(Cc2ccc(F)cc2)cc1C1CCN(C[C@H]2CN([C@@H](C(=O)O)C3CCCCC3)C[C@@H]2c2cccc(F)c2)CC1`, the IC50 in test [1] was determined as 1.1 nM. It took 33 nM to reach the 90% level in the test on HeLa [2] (IC90).
